Experimental data from ChEMBL document CHEMBL1157464, “1-[(3-Aryloxy-3-aryl)propyl]-1H-imidazoles, new imidazoles with potent activity against Candida albicans and dermatophytes. Synthesis, structure-activity relationship, and molecular modeling studies” (J Med Chem, 2008).
In brackets after ≈: the same amount, converted by molar mass.

These compounds were tested on Candida parapsilosis (assay: Antifungal activity against Candida parapsilosis ATCC 22019 at 35 degC after 48 hrs by broth microdilution test). Conditions: Lodderomyces parapsilosis, ATCC 22019, 48 h; read-out: MFC.
Type: functional
Outline: (§1)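 Broth microdilution per NCCLS M27-A2. Stocks in 100% DMSO, diluted in RPMI 1640 with 0.165 M MOPS at pH 7.0; final range 0.25–128 µg/mL. Inoculum 1000–5000 cells/mL from SDA subcultures. […] C. parapsilosis ATCC22019 served as QC strain.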

| Compound | MFC [µg/mL] |
| --- | --- |
| Clc1ccc(OC(CCn2ccnc2)c2ccc(Cl)cc2Cl)c(Cl)c1 (stereo not drawn) | 64 (≈ 154 µM) |
| Cc1ccc(C(CCn2ccnc2)Oc2ccc(C(C)C)cc2)cc1 (stereo not drawn) | 16 (≈ 47.8 µM) |
| Fc1ccc(C(CCn2ccnc2)Oc2ccccc2)cc1 (stereo not drawn) | 32 (≈ 108 µM) |
| Clc1cccc(Cl)c1OC(CCn1ccnc1)c1ccccc1 (stereo not drawn) | 32 (≈ 92.2 µM) |
| Clc1ccc(C(OCCn2ccnc2)c2ccc(Cl)cc2Cl)cc1.O=[N+]([O-])O (stereo not drawn) | 32 |
| Cc1ccc(OC(CCCCn2ccnc2)c2ccc(Cl)cc2)cc1 (stereo not drawn) | 8 (≈ 22.5 µM) |
| Cc1ccc(C(CCn2ccnc2)Oc2ccc(C)cc2C)cc1 (stereo not drawn) | 32 (≈ 99.9 µM) |
| Cc1ccc(C(CCn2ccnc2)Oc2ccc(Cl)cc2C)cc1 (stereo not drawn) | 16 (≈ 46.9 µM) |
| Clc1ccc(C(OCCn2ccnc2)c2ccc(Cl)cc2Cl)c(Cl)c1 | 64 (≈ 154 µM) |
| OC(CCn1ccnc1)(c1ccccc1)c1ccccc1 | 64 (≈ 230 µM) |

Same assay, conditions: Lodderomyces parapsilosis, ATCC 22019, 48 h; read-out: MIC

| Compound | MIC [µg/mL] |
| --- | --- |
| Clc1ccc(OC(CCn2ccnc2)c2ccc(Cl)cc2Cl)c(Cl)c1 (stereo not drawn) | 8 (≈ 19.2 µM) |
| Cc1ccc(C(CCn2ccnc2)Oc2ccc(C(C)C)cc2)cc1 (stereo not drawn) | 2 (≈ 5.98 µM) |
| Fc1ccc(C(CCn2ccnc2)Oc2ccccc2)cc1 (stereo not drawn) | 8 (≈ 27 µM) |
| Clc1cccc(Cl)c1OC(CCn1ccnc1)c1ccccc1 (stereo not drawn) | 2 (≈ 5.76 µM) |
| Clc1ccc(C(OCCn2ccnc2)c2ccc(Cl)cc2Cl)cc1.O=[N+]([O-])O (stereo not drawn) | 16 |
| Cc1ccc(OC(CCCCn2ccnc2)c2ccc(Cl)cc2)cc1 (stereo not drawn) | 8 (≈ 22.5 µM) |
| Cc1ccc(C(CCn2ccnc2)Oc2ccc(C)cc2C)cc1 (stereo not drawn) | 8 (≈ 25 µM) |
| Cc1ccc(C(CCn2ccnc2)Oc2ccc(Cl)cc2C)cc1 (stereo not drawn) | 4 (≈ 11.7 µM) |
| Clc1ccc(C(OCCn2ccnc2)c2ccc(Cl)cc2Cl)c(Cl)c1 | 32 (≈ 76.9 µM) |
| OC(CCn1ccnc1)(c1ccccc1)c1ccccc1 | 32 (≈ 115 µM) |

These compounds were tested on Candida albicans (assay: Antifungal activity against Candida albicans ATCC 10261 at 35 degC after 48 hrs by broth microdilution test). Conditions: Candida albicans, ATCC 10261, 48 h; read-out: MIC.
Type: functional
Outline: as §1

| Compound | MIC [µg/mL] |
| --- | --- |
| Clc1ccc(OC(CCn2ccnc2)c2ccc(Cl)cc2Cl)c(Cl)c1 (stereo not drawn) | 51 (≈ 123 µM) |
| Cc1ccc(C(CCn2ccnc2)Oc2ccc(C(C)C)cc2)cc1 (stereo not drawn) | 16.6 (≈ 49.6 µM) |
| Fc1ccc(C(CCn2ccnc2)Oc2ccccc2)cc1 (stereo not drawn) | 32.1 (≈ 108 µM) |
| Clc1cccc(Cl)c1OC(CCn1ccnc1)c1ccccc1 (stereo not drawn) | 46.2 (≈ 133 µM) |
| Clc1ccc(C(OCCn2ccnc2)c2ccc(Cl)cc2Cl)cc1.O=[N+]([O-])O (stereo not drawn) | 34.4 |
| Cc1ccc(OC(CCCCn2ccnc2)c2ccc(Cl)cc2)cc1 (stereo not drawn) | 32 (≈ 90.2 µM) |
| Cc1ccc(C(CCn2ccnc2)Oc2ccc(C)cc2C)cc1 (stereo not drawn) | 46.5 (≈ 145 µM) |
| Cc1ccc(C(CCn2ccnc2)Oc2ccc(Cl)cc2C)cc1 (stereo not drawn) | 16 (≈ 46.9 µM) |
| Clc1ccc(C(OCCn2ccnc2)c2ccc(Cl)cc2Cl)c(Cl)c1 | > 128 |
| OC(CCn1ccnc1)(c1ccccc1)c1ccccc1 | 114 (≈ 410 µM) |

Same assay, conditions: Candida albicans, ATCC 10261, 48 h; read-out: MIC50

| Compound | MIC50 [µg/mL] |
| --- | --- |
| Clc1ccc(OC(CCn2ccnc2)c2ccc(Cl)cc2Cl)c(Cl)c1 (stereo not drawn) | 64 (≈ 154 µM) |
| Cc1ccc(C(CCn2ccnc2)Oc2ccc(C(C)C)cc2)cc1 (stereo not drawn) | 16 (≈ 47.8 µM) |
| Fc1ccc(C(CCn2ccnc2)Oc2ccccc2)cc1 (stereo not drawn) | 32 (≈ 108 µM) |
| Clc1cccc(Cl)c1OC(CCn1ccnc1)c1ccccc1 (stereo not drawn) | 64 (≈ 184 µM) |
| Clc1ccc(C(OCCn2ccnc2)c2ccc(Cl)cc2Cl)cc1.O=[N+]([O-])O (stereo not drawn) | 32 |
| Cc1ccc(OC(CCCCn2ccnc2)c2ccc(Cl)cc2)cc1 (stereo not drawn) | 32 (≈ 90.2 µM) |
| Cc1ccc(C(CCn2ccnc2)Oc2ccc(C)cc2C)cc1 (stereo not drawn) | 32 (≈ 99.9 µM) |
| Cc1ccc(C(CCn2ccnc2)Oc2ccc(Cl)cc2C)cc1 (stereo not drawn) | 16 (≈ 46.9 µM) |
| Clc1ccc(C(OCCn2ccnc2)c2ccc(Cl)cc2Cl)c(Cl)c1 | > 128 |
| OC(CCn1ccnc1)(c1ccccc1)c1ccccc1 | 128 (≈ 460 µM) |

Same assay, conditions: Candida albicans, ATCC 10261, 48 h; read-out: MIC90

| Compound | MIC90 [µg/mL] |
| --- | --- |
| Clc1ccc(OC(CCn2ccnc2)c2ccc(Cl)cc2Cl)c(Cl)c1 (stereo not drawn) | 64 (≈ 154 µM) |
| Cc1ccc(C(CCn2ccnc2)Oc2ccc(C(C)C)cc2)cc1 (stereo not drawn) | 32 (≈ 95.7 µM) |
| Fc1ccc(C(CCn2ccnc2)Oc2ccccc2)cc1 (stereo not drawn) | 64 (≈ 216 µM) |
| Clc1cccc(Cl)c1OC(CCn1ccnc1)c1ccccc1 (stereo not drawn) | 64 (≈ 184 µM) |
| Clc1ccc(C(OCCn2ccnc2)c2ccc(Cl)cc2Cl)cc1.O=[N+]([O-])O (stereo not drawn) | 64 |
| Cc1ccc(OC(CCCCn2ccnc2)c2ccc(Cl)cc2)cc1 (stereo not drawn) | 32 (≈ 90.2 µM) |
| Cc1ccc(C(CCn2ccnc2)Oc2ccc(C)cc2C)cc1 (stereo not drawn) | 64 (≈ 200 µM) |
| Cc1ccc(C(CCn2ccnc2)Oc2ccc(Cl)cc2C)cc1 (stereo not drawn) | 16 (≈ 46.9 µM) |
| Clc1ccc(C(OCCn2ccnc2)c2ccc(Cl)cc2Cl)c(Cl)c1 | > 128 |
| OC(CCn1ccnc1)(c1ccccc1)c1ccccc1 | 128 (≈ 460 µM) |

The compounds below were run on Candida albicans (assay: Antifungal activity against Candida albicans ATCC 10261 at 35 degC after 48 to 96 hrs by broth microdilution test). Conditions: not given.
Type: functional
Outline: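 Minimal fungicidal concentration for Candida. […] MFC is the lowest concentration allowing fewer than two colonies (99% killing).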

| Compound | MFC50 [µg/mL] | MFC90 [µg/mL] |
| --- | --- | --- |
| Clc1ccc(OC(CCn2ccnc2)c2ccc(Cl)cc2Cl)c(Cl)c1 (stereo not drawn) | 64 (≈ 154 µM) | 64 (≈ 154 µM) |
| Cc1ccc(C(CCn2ccnc2)Oc2ccc(C(C)C)cc2)cc1 (stereo not drawn) | 32 (≈ 95.7 µM) | 64 (≈ 191 µM) |
| Fc1ccc(C(CCn2ccnc2)Oc2ccccc2)cc1 (stereo not drawn) | 64 (≈ 216 µM) | 64 (≈ 216 µM) |
| Clc1cccc(Cl)c1OC(CCn1ccnc1)c1ccccc1 (stereo not drawn) | 64 (≈ 184 µM) | 64 (≈ 184 µM) |
| Clc1ccc(C(OCCn2ccnc2)c2ccc(Cl)cc2Cl)cc1.O=[N+]([O-])O (stereo not drawn) | 128 | 256 |
| Cc1ccc(OC(CCCCn2ccnc2)c2ccc(Cl)cc2)cc1 (stereo not drawn) | 32 (≈ 90.2 µM) | 32 (≈ 90.2 µM) |
| Cc1ccc(C(CCn2ccnc2)Oc2ccc(C)cc2C)cc1 (stereo not drawn) | 64 (≈ 200 µM) | 64 (≈ 200 µM) |
| Cc1ccc(C(CCn2ccnc2)Oc2ccc(Cl)cc2C)cc1 (stereo not drawn) | 64 (≈ 188 µM) | 64 (≈ 188 µM) |
| Clc1ccc(C(OCCn2ccnc2)c2ccc(Cl)cc2Cl)c(Cl)c1 | >128 | >128 |
| OC(CCn1ccnc1)(c1ccccc1)c1ccccc1 | 128 (≈ 460 µM) | 128 (≈ 460 µM) |

Same assay, conditions: Candida albicans, ATCC 10261; read-out: MFC

| Compound | MFC [µg/mL] |
| --- | --- |
| Clc1ccc(OC(CCn2ccnc2)c2ccc(Cl)cc2Cl)c(Cl)c1 (stereo not drawn) | 64 (≈ 154 µM) |
| Cc1ccc(C(CCn2ccnc2)Oc2ccc(C(C)C)cc2)cc1 (stereo not drawn) | 32 (≈ 95.7 µM) |
| Fc1ccc(C(CCn2ccnc2)Oc2ccccc2)cc1 (stereo not drawn) | 57.6 (≈ 194 µM) |
| Clc1cccc(Cl)c1OC(CCn1ccnc1)c1ccccc1 (stereo not drawn) | 64 (≈ 184 µM) |
| Clc1ccc(C(OCCn2ccnc2)c2ccc(Cl)cc2Cl)cc1.O=[N+]([O-])O (stereo not drawn) | 145 |
| Cc1ccc(OC(CCCCn2ccnc2)c2ccc(Cl)cc2)cc1 (stereo not drawn) | 32 (≈ 90.2 µM) |
| Cc1ccc(C(CCn2ccnc2)Oc2ccc(C)cc2C)cc1 (stereo not drawn) | 62 (≈ 193 µM) |
| Cc1ccc(C(CCn2ccnc2)Oc2ccc(Cl)cc2C)cc1 (stereo not drawn) | 58 (≈ 170 µM) |
| Clc1ccc(C(OCCn2ccnc2)c2ccc(Cl)cc2Cl)c(Cl)c1 | > 128 |
| OC(CCn1ccnc1)(c1ccccc1)c1ccccc1 | 128 (≈ 460 µM) |

What follows are compounds tested on Arthrodermataceae (assay: Antifungal activity against dermatophytes at 28 degC after 7 days by broth microdilution test). Conditions: 168 h.
Type: functional
Outline: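 Ten clinical isolates (two M. canis, five M. gypseum, three T. mentagrophytes) tested by NCCLS M38-A broth microdilution in MOPS-buffered RPMI 1640, pH 7.0, over 0.25–128 µg/mL. Conidial/hyphal suspension from PDA slants (28 °C, 7 days) adjusted to 65–70% transmittance at OD530, then diluted 1:50.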

| Compound | MIC [µg/mL] | MIC50 [µg/mL] | MIC90 [µg/mL] |
| --- | --- | --- | --- |
| Fc1ccc(C(CCn2ccnc2)Oc2ccccc2)cc1 (stereo not drawn) | 16.1 (≈ 54.3 µM) | 16 (≈ 54 µM) | 16 (≈ 54 µM) |
| Clc1cccc(Cl)c1OC(CCn1ccnc1)c1ccccc1 (stereo not drawn) | 7.6 (≈ 21.9 µM) | 8 (≈ 23 µM) | 8 (≈ 23 µM) |
| CNCCC(Oc1ccc(C(F)(F)F)cc1)c1ccccc1 (stereo not drawn) [FLUOXETINE] | 45 (≈ 145 µM) | 32 (≈ 103 µM) | 64 (≈ 207 µM) |

These compounds were tested on Arthrodermataceae (assay: Antifungal activity against dermatophytes at 28 degC after 5 days by broth microdilution test). Conditions: not given.

| Compound | MFC90 [µg/mL] |
| --- | --- |
| Fc1ccc(C(CCn2ccnc2)Oc2ccccc2)cc1 (stereo not drawn) | 32 (≈ 108 µM) |
| Clc1cccc(Cl)c1OC(CCn1ccnc1)c1ccccc1 (stereo not drawn) | 32 (≈ 92.2 µM) |
| CNCCC(Oc1ccc(C(F)(F)F)cc1)c1ccccc1 (stereo not drawn) [FLUOXETINE] | 64 (≈ 207 µM) |

Same assay, conditions: Arthrodermataceae

| Compound | MFC [µg/mL] |
| --- | --- |
| Fc1ccc(C(CCn2ccnc2)Oc2ccccc2)cc1 (stereo not drawn) | 28.5 (≈ 96.2 µM) |
| Clc1cccc(Cl)c1OC(CCn1ccnc1)c1ccccc1 (stereo not drawn) | 28.8 (≈ 82.9 µM) |
| CNCCC(Oc1ccc(C(F)(F)F)cc1)c1ccccc1 (stereo not drawn) [FLUOXETINE] | 64 (≈ 207 µM) |

Each compound was assayed on Arthrodermataceae (assay: Antifungal activity against dermatophytes at 28 degC after 48 to 96 hrs by broth microdilution test). Conditions: not given.

| Compound | MFC50 [µg/mL] |
| --- | --- |
| Fc1ccc(C(CCn2ccnc2)Oc2ccccc2)cc1 (stereo not drawn) | 32 (≈ 108 µM) |
| Clc1cccc(Cl)c1OC(CCn1ccnc1)c1ccccc1 (stereo not drawn) | 32 (≈ 92.2 µM) |
| CNCCC(Oc1ccc(C(F)(F)F)cc1)c1ccccc1 (stereo not drawn) [FLUOXETINE] | 64 (≈ 207 µM) |
